Measured values from ChEMBL document CHEMBL2417469, “Synthesis of novel analogs of 2-pyrazoline obtained from [(7-chloroquinolin-4-yl)amino]chalcones and hydrazine as potential antitumor and antimalarial agents” (Eur J Med Chem, 2013).

Legend:
Assay type in all cases: functional
[1] = tested on: MCF7; test: Cytotoxicity against human MCF7 cells after 48 hrs by SRB assay; conditions: MCF7, 48 h; for CC50: read-out: LC50 (the source's name)
In short: (§1)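 NCI 60-cell-line screen. Cells preincubated 24 h at 37 °C, 5% CO2; time-zero plates TCA-fixed. Compounds dissolved in DMSO and tested at five concentrations (100, 10, 1.0, 0.1, 0.01 µM) for 48 h continuous exposure. Adherent cells fixed with cold TCA (10% final), then SRB stained; absorbance at 515 nm. GI50, TGI and LC50 calculated from growth relative to time-zero and untreated controls.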

[2] = tested on: DU-145; test: Cytotoxicity against human DU145 cells after 48 hrs by SRB assay; conditions: DU-145, 48 h; in short: as §1
[3] = tested on: UO-31; test: Cytotoxicity against human UO31 cells after 48 hrs by SRB assay; conditions: UO-31, 48 h
In short: (§2)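 NCI 60-cell screen. Cells grew 24 h (37 °C, 5% CO2) before compound was added. Compounds were in DMSO and diluted in medium with gentamicin, then tested at five levels (100, 10, 1.0, 0.1, 0.01 µM) with 48 h continuous exposure. Adherent cells were fixed with TCA (10% final) and stained with 0.4% SRB, absorbance read at 515 nm. A time-zero plate was included. LC50 is the concentration giving 50% loss of protein relative to time zero.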

[4] = tested on: RXF 393; test: Cytotoxicity against human RXF393 cells after 48 hrs by SRB assay; conditions: RXF 393, 48 h; in short: as §1
[5] = tested on: A498; test: Cytotoxicity against human A498 cells after 48 hrs by SRB assay; conditions: A498, 48 h; for CC50: read-out: LC50 (the source's name); in short: as §1
[6] = tested on: 786-0; test: Cytotoxicity against human 786-0 cells after 48 hrs by SRB assay; conditions: 786-0, 48 h; in short: as §1
[7] = tested on: SK-OV-3; test: Cytotoxicity against human SKOV3 cells after 48 hrs by SRB assay; conditions: SK-OV-3, 48 h; in short: as §1
[8] = tested on: OVCAR-8; test: Cytotoxicity against human OVCAR8 cells after 48 hrs by SRB assay; conditions: OVCAR-8, 48 h; in short: as §1
[9] = tested on: OVCAR-5; test: Cytotoxicity against human OVCAR5 cells after 48 hrs by SRB assay; conditions: OVCAR-5, 48 h; in short: as §1
[10] = tested on: OVCAR-4; test: Cytotoxicity against human OVCAR4 cells after 48 hrs by SRB assay; conditions: OVCAR-4, 48 h; in short: as §1
[11] = tested on: OVCAR-3; test: Cytotoxicity against human OVCAR3 cells after 48 hrs by SRB assay; conditions: OVCAR-3, 48 h; in short: as §1
[12] = tested on: SK-MEL-5; test: Cytotoxicity against human SK-MEL-5 cells after 48 hrs by SRB assay; conditions: SK-MEL-5, 48 h; in short: as §1
[13] = tested on: SK-MEL-28; test: Cytotoxicity against human SK-MEL-28 cells after 48 hrs by SRB assay; conditions: SK-MEL-28, 48 h; for CC50: read-out: LC50 (the source's name); in short: as §1
[14] = tested on: M14; test: Cytotoxicity against human M14 cells after 48 hrs by SRB assay; conditions: M14, 48 h; for CC50: read-out: LC50 (the source's name); in short: as §1
[15] = tested on: Malme-3M; test: Cytotoxicity against human MALME-3M cells after 48 hrs by SRB assay; in short: as §1
[16] = tested on: U-251; test: Cytotoxicity against human U251 cells after 48 hrs by SRB assay; conditions: U-251, 48 h; for CC50: read-out: LC50 (the source's name); in short: as §2
[17] = tested on: SNB-19; test: Cytotoxicity against human SNB19 cells after 48 hrs by SRB assay; conditions: SNB-19, 48 h; in short: as §2
[18] = tested on: SW-620; test: Cytotoxicity against human SW620 cells after 48 hrs by SRB assay; conditions: SW-620, 48 h; in short: as §2
[19] = tested on: KM12; test: Cytotoxicity against human KM12 cells after 48 hrs by SRB assay; conditions: KM12, 48 h; in short: as §1
[20] = tested on: COLO 205; test: Cytotoxicity against human COLO205 cells after 48 hrs by SRB assay; conditions: COLO 205, 48 h; in short: as §1
[21] = tested on: NCI-H460; test: Cytotoxicity against human NCI-H460 cells after 48 hrs by SRB assay; conditions: NCI-H460, 48 h; in short: as §1
[22] = Cytotoxicity against human EKVX cells after 48 hrs by SRB assay; in short: as §1
[23] = tested on: A549; test: Cytotoxicity against human A549/ATCC cells after 48 hrs by SRB assay; conditions: A549, 48 h; for CC50: read-out: LC50 (the source's name); in short: as §1
[24] = tested on: K562; test: Cytotoxicity against human K562 cells after 48 hrs by SRB assay; conditions: K562, 48 h; in short: as §1
[25] = tested on: HL-60(TB); test: Cytotoxicity against human HL-60(TB) cells after 48 hrs by SRB assay; conditions: HL-60, 48 h; for CC50: read-out: LC50 (the source's name); in short: as §1

In the case of O=CN1N=C(c2cccc(Nc3ccnc4cc(Cl)ccc34)c2)CC1c1ccc(Cl)cc1 (stereo not given), the GI50 [1] is reported as 0.81 µM, the CC50 [1] is reported as over 100 µM and the GI50 [2] is reported as 4.17 µM. The LC50 (concentration killing 50% of cells) [2] was over 100 µM, the GI50 [3] was 0.88 µM and the LC50 [3] was over 100 µM. The GI50 [4] was 3.08 µM, the LC50 (concentration killing 50% of cells) [4] was over 100 µM and the GI50 [5] was 0.83 µM. The CC50 [5] was over 100 µM, the GI50 [6] was 4.73 µM and the LC50 [6] was over 100 µM. For the same compound, the GI50 [7] was 3.48 µM, the LC50 (concentration killing 50% of cells) [7] was over 100 µM and the GI50 [8] was 3.8 µM. The LC50 (50% net cell kill) [8] was over 100 µM, the GI50 [9] was over 100 µM and the LC50 [9] was over 100 µM. For the same compound, the GI50 [10] was 4.13 µM, the LC50 [10] was over 100 µM and the GI50 [11] was 1.2 µM. It also gave an LC50 [11] of over 100 µM, a GI50 [12] of 1.86 µM and an LC50 (concentration killing 50% of cells present at time zero) [12] of over 100 µM. For the same compound, the GI50 [13] was 5.63 µM, the CC50 [13] was over 100 µM and the GI50 [14] was 1.04 µM. For the same compound, the CC50 [14] was over 100 µM, the GI50 [15] was 1.63 µM and the LC50 [15] was over 100 µM. The GI50 [16] was 1.29 µM, the CC50 [16] was over 100 µM and the GI50 [17] was 3.48 µM. For the same compound, the LC50 [17] was over 100 µM, the GI50 [18] was 0.56 µM and the LC50 [18] was over 100 µM. The GI50 [19] was 0.59 µM, the LC50 (concentration killing 50% of cells) [19] was over 100 µM and the GI50 [20] was 1.39 µM. For the same compound, the LC50 [20] was over 100 µM, the GI50 [21] was 0.79 µM and the LC50 [21] was over 100 µM. The GI50 [22] was over 100 µM, the LC50 [22] was over 100 µM and the GI50 [23] was 0.94 µM. The CC50 [23] was over 100 µM, the GI50 [24] was 0.41 µM and the LC50 (concentration killing 50% of cells) [24] was over 100 µM. The GI50 [25] was 1.1 µM and the CC50 [25] was 40.2 µM.

O=CN1N=C(c2cccc(Nc3ccnc4cc(Cl)ccc34)c2)CC1c1ccccc1 (stereo not given) gave a GI50 [1] of 0.34 µM, a CC50 [1] of over 100 µM and a GI50 [2] of 0.44 µM. The LC50 (concentration killing 50% of cells) [2] was over 100 µM, the GI50 [3] was 0.41 µM and the LC50 [3] was over 100 µM. The GI50 [4] was 0.39 µM, the LC50 (concentration killing 50% of cells) [4] was over 100 µM and the GI50 [5] was 0.23 µM. The CC50 [5] was over 100 µM, the GI50 [6] was 0.59 µM and the LC50 [6] was over 100 µM. It also gave a GI50 [7] of 0.33 µM, an LC50 (concentration killing 50% of cells) [7] of over 100 µM and a GI50 [8] of 0.51 µM. For the same compound, the LC50 (50% net cell kill) [8] was 56 µM, the GI50 [9] was 1.38 µM and the LC50 [9] was over 100 µM. The GI50 [10] was 0.56 µM, the LC50 [10] was over 100 µM and the GI50 [11] was 0.28 µM. For the same compound, the LC50 [11] was 7.38 µM, the GI50 [12] was 0.29 µM and the LC50 (concentration killing 50% of cells present at time zero) [12] was 64.2 µM. For the same compound, the GI50 [13] was 0.76 µM, the CC50 [13] was over 100 µM and the GI50 [14] was 0.33 µM. For the same compound, the CC50 [14] was over 100 µM, the GI50 [15] was 0.37 µM and the LC50 [15] was over 100 µM. The GI50 [16] was 0.37 µM, the CC50 [16] was 5.07 µM and the GI50 [17] was 0.6 µM. For the same compound, the LC50 [17] was over 100 µM, the GI50 [18] was 0.35 µM and the LC50 [18] was over 100 µM. It also gave a GI50 [19] of 0.29 µM, an LC50 (concentration killing 50% of cells) [19] of over 100 µM and a GI50 [20] of 0.36 µM. It also gave an LC50 [20] of 7.92 µM, a GI50 [21] of 0.41 µM and an LC50 [21] of over 100 µM. The GI50 [22] was 0.95 µM, the LC50 [22] was over 100 µM and the GI50 [23] was 0.54 µM. For the same compound, the CC50 [23] was over 100 µM, the GI50 [24] was 0.26 µM and the LC50 (concentration killing 50% of cells) [24] was over 100 µM. The GI50 [25] was 0.2 µM and the CC50 [25] was 4.56 µM.

In the case of COc1ccc(C2CC(c3cccc(Nc4ccnc5cc(Cl)ccc45)c3)=NN2C=O)cc1 (stereo not given), the GI50 [1] is reported as 0.37 µM, the CC50 [1] is reported as over 100 µM and the GI50 [2] is reported as 1.35 µM. The LC50 (concentration killing 50% of cells) [2] was over 100 µM, the GI50 [3] was 0.85 µM and the LC50 [3] was over 100 µM. It also gave a GI50 [4] of 0.85 µM, an LC50 (concentration killing 50% of cells) [4] of over 100 µM and a GI50 [5] of 0.26 µM. For the same compound, the CC50 [5] was over 100 µM, the GI50 [6] was 0.53 µM and the LC50 [6] was over 100 µM. It also gave a GI50 [7] of 0.7 µM, an LC50 (concentration killing 50% of cells) [7] of over 100 µM and a GI50 [8] of 0.95 µM. It also gave an LC50 (50% net cell kill) [8] of over 100 µM, a GI50 [9] of 3.51 µM and an LC50 [9] of over 100 µM. For the same compound, the GI50 [10] was 0.89 µM, the LC50 [10] was over 100 µM and the GI50 [11] was 0.47 µM. For the same compound, the LC50 [11] was 77.4 µM, the GI50 [12] was 0.41 µM and the LC50 (concentration killing 50% of cells present at time zero) [12] was over 100 µM. It also gave a GI50 [13] of 0.96 µM, a CC50 [13] of over 100 µM and a GI50 [14] of 0.4 µM. For the same compound, the CC50 [14] was over 100 µM, the GI50 [15] was 0.74 µM and the LC50 [15] was over 100 µM. The GI50 [16] was 0.45 µM, the CC50 [16] was 41.8 µM and the GI50 [17] was 0.87 µM. For the same compound, the LC50 [17] was over 100 µM, the GI50 [18] was 0.36 µM and the LC50 [18] was over 100 µM. It also gave a GI50 [19] of 0.44 µM, an LC50 (concentration killing 50% of cells) [19] of over 100 µM and a GI50 [20] of 0.45 µM. It also gave an LC50 [20] of 13.9 µM, a GI50 [21] of 0.4 µM and an LC50 [21] of over 100 µM. The GI50 [22] was 0.64 µM, the LC50 [22] was over 100 µM and the GI50 [23] was 0.57 µM. It also gave a CC50 [23] of over 100 µM, a GI50 [24] of 0.29 µM and an LC50 (concentration killing 50% of cells) [24] of over 100 µM. For the same compound, the GI50 [25] was 0.25 µM and the CC50 [25] was 5.28 µM.
